Screening data from PubChem BioAssay.
UPR CHOP act = activators of apoptotic CHOP UPR arm, primary screen, cell-based, CHO-CHOP luciferase reporter, luminescence, uHTS; UPR activation; percent of tunicamycin response over DMSO baseline; activation, % at 10 µM; actives 0.34% (n = 330,000); AID 449763, 2010;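 active = at 10 µM dose, activation of 40% or more, normalized to positive control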
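assay system = CHO CHOP reporter cells | amount = 500 CHO-CHOP cells per well | buffer or medium = F12 with 10% FBS | incubation = 16-18 h cell attachment, then 6 h compound exposure, 37 °C | detection = luminescence read with Steady-Glo | read-out = percent activation relative to tunicamycin control | controls = tunicamycin high control, DMSO low control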
UPR XBP1 act = activators of adaptive XBP1 UPR arm, primary screen, cell-based, CHO-XBP1 luciferase reporter, luminescence, uHTS. IRE1-XBP1 UPR activation; percent of tunicamycin response, DMSO as zero. activation, % at 20 µM. AID 463104, 2010. actives 0.33% (n = 330,000);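 active = versus positive control, 20 µM dose yields 30% or more activation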
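Material: CHO cell line with stable XBP1 luciferase reporter; buffer or medium: F12 medium containing 10% fetal bovine serum; compound: single point, 20 µM final compound, 1% DMSO; incubation: 6 h treatment, 37 °C; measured by: glow luminescence from Steady-Glo reagent; evaluation: activation, % of tunicamycin; control set: tunicamycin high, DMSO low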
NR3A LBD binder = binders of NR3A ligand-binding domain, primary screen, biophysical, differential scanning fluorimetry, uHTS; Glutamate receptor ionotropic, NMDA 3A (GRIN3A) ligand-binding domain; NR3A LBD differential scanning fluorimetry, Tm shift; 0% = protein alone, 100% = glycine-bound protein; Tm shift relative to glycine control, % at 25 µM; actives 2.5% (n = 340,000);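 active = melting temperature shift of at least 10% of the positive control shift, at one fixed dose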
CHOP inh = inhibitors of CHOP promoter induction, primary screen, cell-based, unfolded protein response, luciferase reporter | CHO-K1 CHOP-promoter luciferase, tunicamycin-induced, 15-18 h | inhibition, % at 10 µM | actives 3.8% (n = 220,000);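 active = compounds that reduced the stress-induced luciferase reporter signal by more than about 70% of percent inhibition, limit read from the data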
MPTP block = mitochondrial permeability transition pore inhibitors, primary screen, biochemical, isolated mouse mitochondria, absorbance | AID 602449, 2012 | actives 1.4% (n = 360,000) | inhibition, % at 10 µM | Ca2+ swelling absorbance, 30 min;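 active = inhibition of 50% or more, scaled per plate between neutral and stimulator controls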
aDG glyco up = activators of alpha-DG glycosylation, primary screen, uHTS, Pro5-aDG cells, AlphaScreen. AID 624168, 2012. alpha-DG glycosylation AlphaScreen (IIH6); 0% Pro5, 100% B10-LARGE cell signal. actives 0.22% (n = 360,000). activation, % at 10 µM;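 active = activation of at least 8% versus controls, or a plate z-score of at least 8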;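 note: Pro5 are CHO cells carrying HIG-tagged alpha-DG that lacks glycosylation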
Of the large screens only hits and unclear results are named; the others gave an inactive call. Compounds with a hit are over-represented: about 5.6% of the library has one in this group of screens.

COc1ccccc1CNS(=O)(=O)c1ccc2c(c1)N(C(C)=O)CCO2	none (no result: CHOP inh)
Fc1ccc(CNc2nc(-c3ccccc3)nc3ccccc23)cc1	NR3A LBD binder 21, CHOP inh 73
O=C(NC(NC1CCS(=O)(=O)C1)C(Cl)(Cl)Cl)c1cccc(Cl)c1 (centres undefined)	none
CCCSc1ncc(Cl)c(C(=O)Nc2ccc(S(=O)(=O)Nc3ncccn3)cc2)n1	none (no result: CHOP inh)
Cc1cc(C(=O)CN2C(=O)c3ccccc3C2=O)c(C)n1C1CC1	NR3A LBD binder 17.3
CCn1c(Oc2ccc(F)cc2)nc2c1c(=O)n(C)c(=O)n2C	none
O=[N+]([O-])/C=C/c1c(OCc2ccccc2)ccc2ccccc12	CHOP inh 110 (no result: NR3A LBD binder)
COCc1nc(-c2ccc(-c3ccccc3)nc2OC)no1	none
CC(C)(C)NC(=O)CN1C(=O)/C(=C/c2ccccc2)SC1=S	none
Cc1ccc(NC(=O)Nc2ccc3c(c2)C(=O)OC3)cc1Cl	NR3A LBD binder 23.9
COc1ccc(Nc2nc3ccccc3nc2NS(=O)(=O)c2ccc(NC(C)=O)cc2)cc1	NR3A LBD binder 12
O=S(=O)(c1ccc(NC(=S)Nc2ccccc2)cc1)N1CCOCC1	none
C=CCOc1nc(-c2ccncc2)nc2ccccc12	CHOP inh 71
O=C(CN1C(=O)c2cccnc2C1=O)c1ccccc1	none
O=C(CN(C(=O)CCC(=O)Nc1nccs1)c1ccccc1F)NCC1CCCO1 (centres undefined)	CHOP inh 72.7
O=C(c1ccc(Cl)cc1)N1CCC(O)(CSc2ccccc2)CC1	none
COc1cc(/C=N/N=C/c2cc(OC)c(O)c(OC)c2)cc(OC)c1O	none
COc1ccc(CNc2cccc(F)c2)cc1Br	CHOP inh 86.2
Cc1cc(C)n(CCOC(=O)c2sc3ccccc3c2Cl)n1	CHOP inh 74.5
Cc1nn(Cc2ccccc2)c(C)c1NC(=O)c1noc2c1CCc1ccccc1-2	CHOP inh 86
CCOC(=O)c1c(NC(=O)c2ccc(Cl)cc2)csc1C	NR3A LBD binder 18
COc1ccc(Oc2nc(OC)cc(OC)n2)cc1	none
COc1ccc(S(=O)(=O)N2CCC(C(=O)N[C@@H](C)C(=O)NC3CC3)CC2)cc1	none (no result: CHOP inh)
N#CCCn1cc(/C=C2\NC(=S)N(c3ccccc3)C2=O)c(-c2ccc(F)cc2)n1	NR3A LBD binder 10.0, CHOP inh 79.2
CC(C)(C)OC(=O)C[C@@H]1C/C=C\C[C@H](CC(=O)N(CCO)Cc2ccccc2)C(=O)NCCOC1=O	none (no result: CHOP inh)
CC(C)(C)CC(=O)Nc1nnc(C(F)(F)F)s1	none
CCCc1nn(C)c(C(=O)Nc2cccc3ccccc23)c1Cl	NR3A LBD binder 12
COc1cc(NC(=O)CSc2c3c(nc4ccccc24)CCC3)cc(OC)c1OC	NR3A LBD binder 13
CC(C)CC1C(=O)N(Cc2cn(CCC3OCCO3)nn2)CCS(=O)(=O)N1Cc1ccc(-c2cccc(N(C)C)c2)cc1 (centres undefined)	none (no result: UPR CHOP act, UPR XBP1 act, NR3A LBD binder, CHOP inh)
COc1cc(Cl)ccc1OCc1cc(C(=O)N(C)Cc2nnc(C)o2)no1	NR3A LBD binder 10 (no result: CHOP inh)
Brc1ccc(-c2cn3nc4c(nc3n2)CCCC4)cc1	CHOP inh 96
COc1ccc2c(c1)cc1c(=O)n(CC(=O)NCCCN3CCOCC3)nc(C)n12	none (no result: CHOP inh)
CCC1CCCCN1CCCNC(=O)c1ccc2c(c1)c(C)c(C)n2C (centres undefined)	none (no result: CHOP inh)
